Key:
[1] = Antiproliferative activity against HEK293 cells assessed as inhibition of cell growth measured after 3 to 4 days by MTT assay; format: toxicity, cell-based; settings: human, time 3-4 day
How it was run: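 HEK293 cells grown in DMEM with 2 mM L-glutamine, 1% pen/strep and 10% FCS. Cells were seeded at 5000 per well, left overnight, then given medium with 1% FCS plus compound or DMSO (max. 0.2% final). They were grown 3–4 days at 37 °C in 5% CO₂ with no medium change, and growth was read by MTT.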

[2] = target: Aurora kinase B (Homo sapiens) (UniProt Q96GD4); experiment: Inhibition of human recombinant AURKB at 2 uM by Eurofins kinase assay relative to control
Chain of Aurora kinase B (Homo sapiens) (Q96GD4 whole entry): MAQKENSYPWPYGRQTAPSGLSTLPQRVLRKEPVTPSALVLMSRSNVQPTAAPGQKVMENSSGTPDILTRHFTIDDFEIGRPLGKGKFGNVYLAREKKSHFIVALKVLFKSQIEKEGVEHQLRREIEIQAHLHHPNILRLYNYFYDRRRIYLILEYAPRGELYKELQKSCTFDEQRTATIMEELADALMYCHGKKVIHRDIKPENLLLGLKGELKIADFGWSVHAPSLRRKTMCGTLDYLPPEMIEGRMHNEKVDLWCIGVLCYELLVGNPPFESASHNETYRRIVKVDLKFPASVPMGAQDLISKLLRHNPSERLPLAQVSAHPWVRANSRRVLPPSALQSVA

[3] = target: Dual specificity protein kinase CLK4 (Homo sapiens) (UniProt Q9HAZ1); experiment: Inhibition of human recombinant CLK4 at 2 uM by Eurofins kinase assay relative to control
Chain of Dual specificity protein kinase CLK4 (Homo sapiens) (Q9HAZ1 whole entry, looked up): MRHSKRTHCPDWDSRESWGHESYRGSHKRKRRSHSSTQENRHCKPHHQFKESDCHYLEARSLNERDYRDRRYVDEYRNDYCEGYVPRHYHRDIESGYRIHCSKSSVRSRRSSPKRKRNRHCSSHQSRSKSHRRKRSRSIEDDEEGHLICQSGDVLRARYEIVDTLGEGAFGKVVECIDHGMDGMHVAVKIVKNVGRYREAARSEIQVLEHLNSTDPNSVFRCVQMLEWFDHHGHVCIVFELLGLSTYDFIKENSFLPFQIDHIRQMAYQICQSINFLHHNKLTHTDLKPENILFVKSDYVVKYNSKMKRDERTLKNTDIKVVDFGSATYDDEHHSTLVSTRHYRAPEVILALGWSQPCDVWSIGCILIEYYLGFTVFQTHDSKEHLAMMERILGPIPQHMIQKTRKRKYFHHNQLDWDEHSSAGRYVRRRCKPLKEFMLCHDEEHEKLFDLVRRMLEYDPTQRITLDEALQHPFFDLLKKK

[4] = target: Dual specificity tyrosine-phosphorylation-regulated kinase 1A (Homo sapiens) (UniProt Q13627); experiment: Inhibition of human DYRK1A at 2 uM by Eurofins kinase assay relative to control
[5] = target: Vascular endothelial growth factor receptor 3 (Homo sapiens) (UniProt P35916); experiment: Inhibition of human recombinant FLT4 at 2 uM by Eurofins kinase assay relative to control
[6] = target: Serine/threonine-protein kinase haspin (Homo sapiens) (UniProt Q8TF76); experiment: Inhibition of human recombinant GSG2 at 2 uM by Eurofins kinase assay relative to control
[7] = target: Glycogen synthase kinase-3 beta (Homo sapiens) (UniProt P49841); experiment: Inhibition of human recombinant GSK3B at 2 uM by Eurofins kinase assay relative to control
[8] = target: Homeodomain-interacting protein kinase 3 (Homo sapiens) (UniProt Q9H422); experiment: Inhibition of human recombinant HIPK3 at 2 uM by Eurofins kinase assay relative to control
[9] = target: Mitogen-activated protein kinase 8 (Homo sapiens) (UniProt P45983); experiment: Inhibition of human recombinant MAPK8 at 2 uM by Eurofins kinase assay relative to control
Chain of Mitogen-activated protein kinase 8 (Homo sapiens) (P45983 whole entry): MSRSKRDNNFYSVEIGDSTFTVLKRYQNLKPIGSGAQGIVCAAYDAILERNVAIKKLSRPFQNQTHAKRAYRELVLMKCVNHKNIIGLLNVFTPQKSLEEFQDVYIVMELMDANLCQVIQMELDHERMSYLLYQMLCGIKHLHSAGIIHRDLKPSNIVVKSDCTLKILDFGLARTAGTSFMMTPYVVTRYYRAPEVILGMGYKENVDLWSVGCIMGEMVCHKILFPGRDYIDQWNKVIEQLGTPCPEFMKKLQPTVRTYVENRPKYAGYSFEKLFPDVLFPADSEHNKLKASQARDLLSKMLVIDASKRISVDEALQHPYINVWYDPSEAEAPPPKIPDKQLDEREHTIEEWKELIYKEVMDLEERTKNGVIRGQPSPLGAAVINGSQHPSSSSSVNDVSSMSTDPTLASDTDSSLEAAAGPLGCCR

[10] = target: Hepatocyte growth factor receptor (Homo sapiens) (UniProt P08581); experiment: Inhibition of human MET at 2 uM by Eurofins kinase assay relative to control
Chain of Hepatocyte growth factor receptor (Homo sapiens) (P08581 whole entry, the tested form may be a part): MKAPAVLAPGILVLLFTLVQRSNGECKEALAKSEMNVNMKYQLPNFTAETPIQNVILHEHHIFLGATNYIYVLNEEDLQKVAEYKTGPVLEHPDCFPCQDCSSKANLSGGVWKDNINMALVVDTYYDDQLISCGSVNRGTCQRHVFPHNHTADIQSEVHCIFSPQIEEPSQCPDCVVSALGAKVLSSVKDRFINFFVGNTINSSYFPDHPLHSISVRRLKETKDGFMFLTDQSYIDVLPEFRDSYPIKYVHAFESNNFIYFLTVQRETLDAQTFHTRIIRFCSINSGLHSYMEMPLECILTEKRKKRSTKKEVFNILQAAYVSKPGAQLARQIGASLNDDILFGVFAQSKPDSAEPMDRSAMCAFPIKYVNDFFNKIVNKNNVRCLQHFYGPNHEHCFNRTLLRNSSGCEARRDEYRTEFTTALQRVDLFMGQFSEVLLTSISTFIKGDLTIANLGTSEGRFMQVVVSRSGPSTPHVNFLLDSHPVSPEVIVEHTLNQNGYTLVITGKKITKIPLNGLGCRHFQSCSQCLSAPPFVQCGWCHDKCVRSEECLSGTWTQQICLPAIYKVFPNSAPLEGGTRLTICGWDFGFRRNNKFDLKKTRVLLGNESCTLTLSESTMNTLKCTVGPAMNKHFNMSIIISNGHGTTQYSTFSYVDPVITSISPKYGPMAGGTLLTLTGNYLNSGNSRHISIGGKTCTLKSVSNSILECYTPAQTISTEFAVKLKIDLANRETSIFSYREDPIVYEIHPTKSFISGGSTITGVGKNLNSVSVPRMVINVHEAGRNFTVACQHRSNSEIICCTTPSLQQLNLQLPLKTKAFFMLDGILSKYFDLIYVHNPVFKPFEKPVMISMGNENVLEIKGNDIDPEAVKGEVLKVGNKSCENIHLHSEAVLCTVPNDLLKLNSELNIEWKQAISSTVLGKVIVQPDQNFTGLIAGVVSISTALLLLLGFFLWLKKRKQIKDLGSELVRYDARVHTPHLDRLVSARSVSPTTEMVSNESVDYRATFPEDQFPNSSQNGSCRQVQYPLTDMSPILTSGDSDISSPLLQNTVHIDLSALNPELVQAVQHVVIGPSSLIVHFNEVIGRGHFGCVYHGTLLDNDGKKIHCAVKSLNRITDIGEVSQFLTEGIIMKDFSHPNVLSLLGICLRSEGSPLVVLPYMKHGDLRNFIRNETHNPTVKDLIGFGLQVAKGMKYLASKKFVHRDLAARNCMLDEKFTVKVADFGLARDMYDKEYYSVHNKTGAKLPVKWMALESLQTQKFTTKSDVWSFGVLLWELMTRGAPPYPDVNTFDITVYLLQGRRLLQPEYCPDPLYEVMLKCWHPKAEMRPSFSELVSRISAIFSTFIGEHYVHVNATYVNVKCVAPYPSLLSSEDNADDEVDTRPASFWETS

[11] = target: PAS domain-containing serine/threonine-protein kinase (Homo sapiens) (UniProt Q96RG2); experiment: Inhibition of human recombinant PASK at 2 uM by Eurofins kinase assay relative to control
Homo sapiens = organism: Homo sapiens; experiment: Inhibition of human recombinant His-tagged PIK3CA/PIK3R1 at 2 uM by Eurofins kinase assay relative to control
[12] = target: Serine/threonine-protein kinase pim-1 (Homo sapiens) (UniProt P11309); experiment: Inhibition of human recombinant PIM1 at 2 uM by Eurofins kinase assay relative to control
Chain of Serine/threonine-protein kinase pim-1 (Homo sapiens) (P11309 whole entry, looked up): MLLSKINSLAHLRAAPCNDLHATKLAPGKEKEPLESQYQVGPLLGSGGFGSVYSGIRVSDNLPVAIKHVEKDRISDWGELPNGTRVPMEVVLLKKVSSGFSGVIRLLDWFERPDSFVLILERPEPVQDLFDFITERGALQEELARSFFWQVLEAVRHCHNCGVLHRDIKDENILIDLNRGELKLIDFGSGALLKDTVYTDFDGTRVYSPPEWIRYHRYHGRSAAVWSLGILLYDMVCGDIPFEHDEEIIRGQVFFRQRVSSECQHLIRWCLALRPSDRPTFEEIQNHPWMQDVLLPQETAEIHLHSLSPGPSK

[13] = target: Serine/threonine-protein kinase D1 (Homo sapiens) (UniProt Q15139); experiment: Inhibition of human recombinant PRKD1 at 2 uM by Eurofins kinase assay relative to control
Chain of Serine/threonine-protein kinase D1 (Homo sapiens) (Q15139 whole entry): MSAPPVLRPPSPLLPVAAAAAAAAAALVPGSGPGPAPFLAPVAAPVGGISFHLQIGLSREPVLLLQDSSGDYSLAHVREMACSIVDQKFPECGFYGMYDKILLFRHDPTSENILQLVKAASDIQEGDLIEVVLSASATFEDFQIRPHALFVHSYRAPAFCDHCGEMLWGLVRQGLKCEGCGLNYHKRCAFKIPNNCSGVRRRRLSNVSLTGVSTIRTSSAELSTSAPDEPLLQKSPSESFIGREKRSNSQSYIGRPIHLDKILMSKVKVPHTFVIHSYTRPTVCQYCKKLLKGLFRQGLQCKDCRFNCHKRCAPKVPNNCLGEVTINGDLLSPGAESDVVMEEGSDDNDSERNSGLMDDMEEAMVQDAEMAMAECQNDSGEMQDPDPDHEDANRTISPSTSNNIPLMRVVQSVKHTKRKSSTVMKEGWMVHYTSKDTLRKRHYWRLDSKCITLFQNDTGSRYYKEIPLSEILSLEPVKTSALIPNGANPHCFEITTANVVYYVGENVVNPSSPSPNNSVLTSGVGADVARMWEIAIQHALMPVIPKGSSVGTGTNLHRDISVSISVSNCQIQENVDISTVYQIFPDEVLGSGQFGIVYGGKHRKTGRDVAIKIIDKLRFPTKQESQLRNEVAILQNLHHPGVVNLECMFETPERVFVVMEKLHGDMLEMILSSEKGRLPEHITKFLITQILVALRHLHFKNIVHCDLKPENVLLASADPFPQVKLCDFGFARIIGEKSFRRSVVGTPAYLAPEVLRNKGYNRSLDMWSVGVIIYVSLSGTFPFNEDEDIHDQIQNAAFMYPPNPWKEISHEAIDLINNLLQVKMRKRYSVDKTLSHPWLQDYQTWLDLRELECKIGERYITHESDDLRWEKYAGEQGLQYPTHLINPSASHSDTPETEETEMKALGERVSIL

[14] = target: Proto-oncogene tyrosine-protein kinase Src (Homo sapiens) (UniProt P12931); experiment: Inhibition of human recombinant SRC at 2 uM by Eurofins kinase assay relative to control
Chain of Proto-oncogene tyrosine-protein kinase Src (Homo sapiens) (P12931 2-536 limits assumed): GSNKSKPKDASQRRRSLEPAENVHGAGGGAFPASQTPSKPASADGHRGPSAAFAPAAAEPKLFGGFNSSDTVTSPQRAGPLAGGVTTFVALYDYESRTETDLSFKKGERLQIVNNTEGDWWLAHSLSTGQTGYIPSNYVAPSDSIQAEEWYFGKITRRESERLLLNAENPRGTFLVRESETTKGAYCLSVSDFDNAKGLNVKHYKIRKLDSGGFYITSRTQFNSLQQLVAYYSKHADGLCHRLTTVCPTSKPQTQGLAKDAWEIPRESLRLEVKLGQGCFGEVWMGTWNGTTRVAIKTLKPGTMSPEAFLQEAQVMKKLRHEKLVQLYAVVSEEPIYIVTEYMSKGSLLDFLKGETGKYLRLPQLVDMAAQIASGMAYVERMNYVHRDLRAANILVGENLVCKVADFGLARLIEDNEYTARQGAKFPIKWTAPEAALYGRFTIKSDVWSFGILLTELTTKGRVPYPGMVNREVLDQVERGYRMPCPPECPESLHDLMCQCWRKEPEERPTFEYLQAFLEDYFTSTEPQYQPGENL

[15] = target: Serine/threonine-protein kinase 17A (Homo sapiens) (UniProt Q9UEE5); experiment: Inhibition of human STK17A at 2 uM by Eurofins kinase assay relative to control
[16] = target: Serine/threonine-protein kinase TBK1 (Homo sapiens) (UniProt Q9UHD2); experiment: Inhibition of human TBK1 at 2 uM by Eurofins kinase assay relative to control
[17] = Upregulation of PARP cleavage in human U-937 cells by measuring signal 1 at 5 uM measured after 48 hrs by immunoblot analysis; format: functional
How it was run: (§1)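 U937 cells exposed to compound or DMSO for 48 h, then lysed in Laemmli buffer. Lysates were run on 8–16% gradient SDS-PAGE, semi-dry blotted to PVDF and probed for PARP. Detection used IR-fluorescent secondary antibodies. The cleaved/uncleaved PARP signal ratio was obtained by densitometry. Results are representative of two independent experiments.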

[18] = Upregulation of PARP cleavage in human U-937 cells by measuring signal 1 at 15 uM measured after 48 hrs by immunoblot analysis; format: functional; how it was run: as §1
[19] = Upregulation of PARP cleavage in human U-937 cells by measuring signal 1 at 30 uM measured after 48 hrs by immunoblot analysis; format: functional; how it was run: as §1
[20] = Upregulation of PARP cleavage in human U-937 cells by measuring signal 2 at 5 uM measured after 48 hrs by immunoblot analysis; format: functional
How it was run: (§2)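 U937 lymphoma cells grown in RPMI with 2 mM L-glutamine, 1 % pen/strep and 10 % FCS; exposed to compound or DMSO solvent control for 48 h. Total cellular proteins harvested and immunoblotted with an antibody against phosphorylated CK2-substrate motifs and for PARP. Read-out is the densitometric ratio of cleaved to uncleaved PARP signal. Representative of two independent experiments.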

[21] = Upregulation of PARP cleavage in human U-937 cells by measuring signal 2 at 30 uM measured after 48 hrs by immunoblot analysis; format: functional; how it was run: as §2
[22] = target: Signal transducer and activator of transcription 3 (Homo sapiens) (UniProt P40763); experiment: Inhibition of STAT3 phosphorylation in human 786-O cells at 6 uM measured after 48 hrs by immunoblot analysis relative to control
[23] = target: T1, Hsp90 co-chaperone Cdc37 (Homo sapiens) (UniProt Q16543); experiment: Inhibition of CDC37 phosphorylation in human 786-O cells at 6 uM measured after 48 hrs by immunoblot analysis relative to control
T1 sequence (whole entry): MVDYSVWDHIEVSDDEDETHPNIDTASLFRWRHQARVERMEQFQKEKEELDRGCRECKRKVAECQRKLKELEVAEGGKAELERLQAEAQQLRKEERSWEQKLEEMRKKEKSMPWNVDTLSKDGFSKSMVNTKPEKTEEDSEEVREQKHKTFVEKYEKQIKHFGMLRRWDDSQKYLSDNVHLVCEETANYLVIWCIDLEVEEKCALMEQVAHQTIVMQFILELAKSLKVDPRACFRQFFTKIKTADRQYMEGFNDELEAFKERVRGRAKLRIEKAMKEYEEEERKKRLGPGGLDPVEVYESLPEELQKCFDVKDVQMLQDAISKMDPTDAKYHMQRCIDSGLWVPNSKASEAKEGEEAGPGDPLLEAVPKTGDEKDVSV

[24] = target: Eukaryotic translation initiation factor 2 subunit 2 (Homo sapiens) (UniProt P20042); experiment: Inhibition of eIF2beta phosphorylation in human 786-O cells at 6 uM measured after 48 hrs by immunoblot analysis relative to control
Chain of Eukaryotic translation initiation factor 2 subunit 2 (Homo sapiens) (P20042 whole entry): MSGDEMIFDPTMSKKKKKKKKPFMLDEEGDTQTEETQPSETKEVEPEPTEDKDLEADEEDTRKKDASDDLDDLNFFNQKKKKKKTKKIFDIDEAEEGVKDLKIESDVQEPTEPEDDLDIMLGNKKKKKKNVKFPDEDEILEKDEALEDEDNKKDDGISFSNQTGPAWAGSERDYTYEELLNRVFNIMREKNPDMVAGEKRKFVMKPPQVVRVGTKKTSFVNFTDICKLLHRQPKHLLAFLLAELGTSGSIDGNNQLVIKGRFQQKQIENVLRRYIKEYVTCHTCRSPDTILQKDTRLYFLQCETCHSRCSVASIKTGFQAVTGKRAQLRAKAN

[25] = target: Eukaryotic translation initiation factor 2 subunit 2 (Homo sapiens) (UniProt P20042); experiment: Inhibition of eIF2beta phosphorylation in human 786-O cells at 10 uM measured after 48 hrs by immunoblot analysis relative to control

## Clc1ccc(N2CCN(c3ncnc4sc5c(c34)CCNC5)CC2)cc1.O=C(O)C(F)(F)F
[1]
  GI50: 30 µM
[2]
  inhibition: 4%
[3]
  inhibition: 11%
[4]
  inhibition: 4%
[5]
  inhibition: 5%
[6]
  inhibition: 5%
[7]
  inhibition: 0%
[8]
  inhibition: 9%
[9]
  inhibition: 18%
[10]
  inhibition: 2%
[11]
  inhibition: 0%
Homo sapiens
  inhibition: 0%
[12]
  inhibition: 0%
[13]
  inhibition: 10%
[14]
  inhibition: 6%
[15]
  inhibition: 0%
[16]
  inhibition: 4%
[17]
  Activity: 72%
[18]
  Activity: 96%
[19]
  Activity: 98%
[20]
  Activity: 17%
[21]
  Activity: 95%
[22]
  inhibition: 64%
[23]
  inhibition: 0%
[24]
  inhibition: 0%
[25]
  inhibition: 83%
